Experimental findings from ChEMBL document CHEMBL1139309, “Novel fluorinated pseudopeptides as proteasome inhibitors” (Bioorg Med Chem Lett, 2009) are described below.

The target in experiment [1] is Cathepsin B (Homo sapiens) (UniProt P07858). Nature of the experiment: Inhibition of CTSB. In short, it runs like this:
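Cathepsin B was assayed at 37 °C using Z-RR-AMC substrate in 352 mM KH2PO4 (pH 6), 48 mM NaHPO4, 1 mM EDTA and 1 mM DTT.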

Experiment [2] in a line: (§1) Inhibition of post-acid activity of rabbit 20S proteasome. More on the design: species or system Oryctolagus cuniculus. An outline of the steps: (§2)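 Rabbit 20S proteasome was run at 37 °C, pH 7.5, for 45 min, with and without compound (0.1–200 µM). Fluorogenic substrates were Suc-LLVY-AMC for chymotrypsin-like activity and Z-LLE-βNA for post-acid activity. Buffer was 20 mM Tris, 1 mM DTT, 10% glycerol and 0.02% (w/v) SDS. IC50 or % inhibition at 100 µM is the mean of three experiments.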

The target in experiment [3] is T1, Calpain-1 catalytic subunit (Homo sapiens) (UniProt P07384).
T1 sequence (whole entry): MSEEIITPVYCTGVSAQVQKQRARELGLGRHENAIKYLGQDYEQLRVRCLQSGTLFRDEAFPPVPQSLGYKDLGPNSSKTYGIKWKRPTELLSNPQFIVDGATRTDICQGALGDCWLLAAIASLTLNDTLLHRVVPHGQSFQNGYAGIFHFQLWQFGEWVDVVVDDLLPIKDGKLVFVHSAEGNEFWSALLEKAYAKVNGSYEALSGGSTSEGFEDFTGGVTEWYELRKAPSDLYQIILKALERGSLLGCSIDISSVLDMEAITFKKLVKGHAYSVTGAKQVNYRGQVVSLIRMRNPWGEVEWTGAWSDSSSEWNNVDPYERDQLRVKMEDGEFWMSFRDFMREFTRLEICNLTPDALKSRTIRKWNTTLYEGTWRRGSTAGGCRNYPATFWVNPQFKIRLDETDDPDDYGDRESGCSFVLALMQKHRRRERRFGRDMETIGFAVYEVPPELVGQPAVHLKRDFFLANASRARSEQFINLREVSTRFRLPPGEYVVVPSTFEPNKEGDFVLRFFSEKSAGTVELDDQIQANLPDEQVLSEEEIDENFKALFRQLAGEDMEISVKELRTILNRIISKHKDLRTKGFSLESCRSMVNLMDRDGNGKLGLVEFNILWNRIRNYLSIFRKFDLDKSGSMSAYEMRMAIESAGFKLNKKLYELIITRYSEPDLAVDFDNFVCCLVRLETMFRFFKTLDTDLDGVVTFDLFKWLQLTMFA
Nature of the experiment: Inhibition of calpain 1. An outline of the steps: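 Purified calpain I was assayed at 37 °C with Suc-LLVY-AMC substrate in 50 mM Tris–HCl (pH 7.2), 10 mM DTT and 2 mM CaCl2.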

The species named for experiment [4] is Oryctolagus cuniculus. Put plainly: Inhibition of trypsin-like activity of rabbit 20S proteasome at 100 uM. In short, it runs like this:
(§3)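 Trypsin-like activity of rabbit 20S proteasome was followed by Boc-LRR-AMC hydrolysis over 45 min at 37 °C, with and without compound (0.1–200 µM). Buffer was pH 7.5 20 mM Tris, 1 mM DTT and 10% glycerol, with no SDS. Values are IC50 or % inhibition at 100 µM, as means of three experiments.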

The nature of experiment [5]: (§4) Inhibition of chymotrypsin-like activity of rabbit 20S proteasome. More on the design: species or system Oryctolagus cuniculus. In short, it runs like this: as §2
The species entered for experiment [6] is Oryctolagus cuniculus. The experiment is described as §4. An outline of the steps:
as §2

For experiment [7], the species on record is Oryctolagus cuniculus. Nature of the experiment: (§5) Inhibition of trypsin-like activity of rabbit 20S proteasome. In short, it runs like this: as §3
The species named for experiment [8] is Oryctolagus cuniculus. The experiment is described as §1. In short, it runs like this: as §2
For experiment [9], the system named is HeLa. Put plainly: Inhibition of chymotrypsin-like activity of 20S proteasome in human HeLa cells at 50 uM after 1.5 hrs by chemiluminescent assay.
Experiment [10] is described as follows: as §5. More on the design: species or system Oryctolagus cuniculus. An outline of the steps: as §3

The source made the active and inactive calls. The calls are words filed in the database; no cut-off is given here.

Regarding `COC(=O)[C@H](Cc1ccccc1)NC(=O)CC(NNC(=O)[C@H](CCCCN)NC(=O)OC(C)(C)C)C(F)(F)F` (mixture of isomers), the result in [1] and in [3] was inactive. In addition, the IC50 amounted to 6 µM in experiment [2] and 32 µM in experiment [5]. For the same compound, the inhibition in [4] was 30%.

On to `COC(=O)[C@H](Cc1ccccc1)NC(=O)CC(NNC(=O)[C@H](CCCCNC(=O)OCc1ccccc1)NC(=O)Cc1cccc(Oc2ccccc2)c1)C(F)(F)F` (mixture of isomers), for which half-maximal inhibition in experiment [2] (IC50) required 200 µM. Also, the result in experiment [6] and in [7] was inactive.

As to `COC(=O)[C@H](Cc1ccccc1)NC(=O)CC(NNC(=O)[C@H](CCCCNC(=O)OCc1ccccc1)NC(=O)OC(C)(C)C)C(F)(F)F` (mixture of isomers), the result in experiment [8] and in experiment [6] was inactive.

As to `COC(=O)[C@H](Cc1ccccc1)NC(=O)CC(NNC(=O)Cc1cccc(Oc2ccccc2)c1)C(F)(F)F` (mixture of isomers), the result in [8] and in experiment [7] was inactive.

For the compound `COC(=O)[C@H](Cc1ccccc1)NC(=O)CC(NNC(=O)[C@H](CCCCN)NC(=O)Cc1cccc(Oc2ccccc2)c1)C(F)(F)F` (mixture of isomers), the outcome in [1] and in [3] was inactive. For the same compound, the IC50 in experiment [2] worked out at 2.7 µM; in [5], 1.6 µM; in [10], 8.4 µM. The inhibition in experiment [9] came to 20%.

In the case of `COC(=O)[C@H](Cc1ccccc1)NC(=O)CC(NNC(=O)[C@@H](N)CCCCNC(=O)OCc1ccccc1)C(F)(F)F` (mixture of isomers), the outcome in experiment [1], in experiment [8] and in [3] was inactive. For the same compound, the IC50 is 5.9 µM in experiment [5] and 4.4 µM in experiment [10].

With `COC(=O)[C@H](Cc1ccccc1)NC(=O)CC(NNC(=O)[C@H](Cc1ccc(OC)c(OC)c1)NC(=O)Cc1cccc(Oc2ccccc2)c1)C(F)(F)F` (mixture of isomers), the IC50 worked out at 72 µM in experiment [2] and 85 µM in [5].
